Compound activity deposited in PubChem BioAssay by several laboratories.
Vif inh – HIV Vif inhibition; HEK293T cells, Vif self-association by quenched fluorescence, imaging, 24 h; inhibition, % at 7.49 µM; hit rate 0.35% among 340,000; AID 602346; in the data active = inhibition above about 50%, passing the limit was not always enough
CaV13 FRET inh – Disruptors of the CACNA1D IQ motif to Ca2+-dependent inactivation inhibitor domain association, primary screening, Förster resonance energy transfer in intact living … | hit rate 0.098% among 340,000 | inhibition, % at 12.3 µM | HEK cells, CFP/YFP FRET ICDI-IQ, plate reader, 10 min; percent FRET-ratio fall versus neutral wells;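 active = mean replicate inhibition of at least 30% and at least 1% of replicates passing that level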;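 also: 0% = median of the neutral control wells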
SR-BI HDL uptake – mouse SR-BI HDL lipid transfer inhibition. ldlA[mSR-BI] CHO cells, DiI-HDL uptake fluorescence, 3 h. inhibition, % at 12.5 µM. hit rate 0.96% among 320,000. AID 488896;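 active = mean replicate inhibition of at least 70% and a set share of replicates each scoring 70 or more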;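 also: 0% = median of neutral control wells and 100% = median of positive control wells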
Target sequence (Q61009 whole entry, looked up): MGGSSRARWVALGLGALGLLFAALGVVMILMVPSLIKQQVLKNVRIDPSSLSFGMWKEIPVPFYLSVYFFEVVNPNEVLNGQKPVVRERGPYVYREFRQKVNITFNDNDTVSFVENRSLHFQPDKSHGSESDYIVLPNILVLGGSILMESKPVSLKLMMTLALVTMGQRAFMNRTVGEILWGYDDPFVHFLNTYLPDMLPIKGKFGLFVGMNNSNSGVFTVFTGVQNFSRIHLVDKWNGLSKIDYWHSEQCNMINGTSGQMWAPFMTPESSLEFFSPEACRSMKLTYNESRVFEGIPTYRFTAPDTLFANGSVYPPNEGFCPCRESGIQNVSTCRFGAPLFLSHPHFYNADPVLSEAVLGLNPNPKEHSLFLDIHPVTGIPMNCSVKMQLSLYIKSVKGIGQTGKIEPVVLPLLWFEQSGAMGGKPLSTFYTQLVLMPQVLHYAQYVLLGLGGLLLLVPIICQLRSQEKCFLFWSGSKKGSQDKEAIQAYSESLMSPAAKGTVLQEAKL
V-ATPase pH – yeast V-ATPase proton transport regulation by pHLuorin; S. cerevisiae, pHLuorin cytosolic pH fluorescence; hit rate 0.37% among 350,000; response, % at 10 µM; AID 504577; in the data active = response mostly above about 7.3%, no sharp cut-off; inactive = mostly below about 5.4%; also: actives read high
SR-BI uptake up – SR-BI HDL lipid transfer activation; hit rate 0.096% among 320,000; activation, % at 12.5 µM; CHO ldlA[mSR-BI] cells, DiI-HDL uptake fluorescence, 3 h; 100 = double the neutral-control signal; AID 504775;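 active = mean replicate activation of at least 60% and every replicate at or above 60%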;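 also: 0% = median plate neutral-control signal and 100% = twice that signal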
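system = CHO ldlA[mSR-BI] cells, LDL receptor-null, SR-BI overexpressing | medium = Ham's F12 with 0.5% BSA, HEPES 25 mM, pH 7.4 | probe or stimulus = DiI-HDL 10 µg/mL | compound dosing = single-point compound dose | incubation = compound exposure 3 h, 37 °C | technique = DiI fluorescence, bottom read | read-out = cell-associated DiI fluorescence as measure of HDL uptake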
NTR1 ag – agonists of human neurotensin receptor NTR1; NTR1-U2OS beta-arrestin-GFP spot imaging, agonist mode; activation, % at 20 µM; hit rate 0.17% among 330,000;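 active = activation at or above 40% of the spot to cytoplasm intensity ratio, with at least 20 cells analyzed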;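 also: 0% = DMSO without peptide and 100% = 100 nM NTR1 peptide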
* hit, by the source's call; u = inconclusive; x = no result shown. A selection: hits, their analogues and other compounds. The true share with any hit is near 1.7%.

SMILES	Vif inh	CaV13 FRET inh	SR-BI HDL uptake	V-ATPase pH	SR-BI uptake up	NTR1 ag
CCOC(=O)c1cnn(-c2ccccc2)c1NC(=O)c1ccccc1C	54*	-5	-18	1	18	0
O=S(=O)(c1ccc(=S)[nH]c1)N1CCCC1	-1	-6	-4	-1	4	4
O=C(NN=Cc1ccccc1O)c1cccc([N+](=O)[O-])c1	2	-3	129*	-3	-129	x
CC(C)(C)c1cc[n+](-c2[nH]c(=O)sc2/C=N/NC([S-])=Nc2ccccc2)cc1	3	-117	-5	0	5	0
COc1ccc(C(=O)Nc2ccccc2C(=O)NCc2ccco2)cc1OC	-2	-6	37	-1	-37	0
O=C(N/N=C/c1ccccc1O)c1cccc(C(F)(F)F)c1	-4	-6	136*	-7	-136	0
CN1CCN(NC(=O)c2ccc(S(=O)(=O)N3CC4(C)CC3CC(C)(C)C4)cc2)CC1 (stereo not given)	6	-2	x	0	x	1
Cc1ccc2nc(Cl)c3nnnn3c2c1	10	x	-7	10.0*	7	17
CC(=O)c1cccc(NC(=S)NCCc2ccc(Cl)cc2)c1	-24	2	76*	-2	-76	4
CCC1Oc2ccc(C)cc2N(CC(=O)NCc2cccs2)C1=O (stereo not given)	x	-6	-3	3	3	2
CC(=O)c1cccc(NC(=O)COC(=O)CCC(=O)c2cccs2)c1	x	-5	-41	-2	41	1
Nc1nc(NCc2ccco2)nc(N2CCCC2)c1[N+](=O)[O-]	0	-18	-25	2	25	3
NNC(=O)c1ccc(CSc2n[nH]c(=O)[nH]c2=O)cc1	-2	-3	-30	-1	30	2
Cc1ccccc1S(=O)(=O)Nc1nc2ccccc2nc1NCCO	52*	-4	-10	2	10	1
O=C(Nc1cc(-c2nc3ncccc3o2)ccc1Cl)c1ccc([N+](=O)[O-])o1	13	-3	x	0	x	28
COc1ccccc1/C=N/NC(=O)c1ccc(NC(=O)c2cccc([N+](=O)[O-])c2)cc1	x	x	x	x	x	1
CCN(CC(=O)Nc1ccccc1C(F)(F)F)C(=O)c1ccccc1OCc1ccc(F)cc1	-14	-6	50	-1	-50	x
CCCC(=O)Nc1sc(C)c(-c2ccc(C(C)CC)cc2)c1C#N (stereo not given)	-12	-8	18	16*	-18	3
COc1ccc2ccccc2c1/C=N/NC(=O)c1cccc([N+](=O)[O-])c1	x	-14	86*	-2	-86	9
Cc1cc(/C=N/NC(=O)c2cccc([N+](=O)[O-])c2)c(C)n1-c1ccccc1	-3	-15	80*	-1	-80	-2
COc1ccccc1CNC(=O)C(Cc1c[nH]c2ccccc12)NC(=O)OCc1ccccc1 (stereo not given)	4	-6	2	1	-2	3
O=C(OCCc1ccccc1)c1cc(O)c(O)c(O)c1	51*	-7	-8	0	8	-1
COCCn1c(SCC(=O)N2CC(=O)Nc3ccccc32)nc2ccccc21	-9	-19	-2	-1	2	2
CCc1noc(C)c1C(=O)NNC(=O)c1ccc(N(CC)CC)cc1	60*	-5	19	3	-19	0
CN1OC[C@@H]2CN[C@H](c3cccc(-c4ccc(C#N)cc4)c3)C[C@@H]21	-3	-6	-4	3	4	x
Nc1c(Br)c(=O)[nH]c(=O)n1-c1ccccc1	-11	-3	-82	3	u	-2
COc1cccc(/C=N/NC(=O)c2cc3cc([N+](=O)[O-])ccc3s2)c1O	1	-3	126*	-2	-126	x
O=C(N/N=C/c1ccccn1)c1ccc(NC(=O)c2cccc([N+](=O)[O-])c2)cc1	0	-7	82*	-1	-82	1
COc1ccccc1NC(=O)c1ccccc1S(=O)(=O)c1ccc([N+](=O)[O-])cc1	-6	x	33	-1	-33	0
CCNC(=S)N(CCc1c(C)[nH]c2ccc(Cl)cc12)Cc1ccco1	-30	-4	55	-1	-55	21
